High-throughput results deposited in PubChem BioAssay by several laboratories.
TRPC6 act: mouse TRPC6 channel activation; HEK293-TRPC6 membrane potential dye fluorescence; stronger effect = higher value; B-score at 10 µM; hit rate 0.13% among 310,000;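 active = B-score of the integrated fluorescence ratio above library mean plus 3 SD, and starting fluorescence ratio within library mean plus 5 SD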;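 also: higher score means more depolarization so channel activation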
TRPC4 inh: inhibitors of mouse TRPC4 channel. B-score at 10 µM. Q9QUQ5. hit rate 0.39% among 300,000. HEK293 TRPC4beta/mu-opioid, DAMGO-evoked Fluo4 calcium flux; stronger effect = lower value;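 active = B-score over 3 SD under the library average, no early fluorescence shift, positive overall ratio signal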
Target sequence (Q9QUQ5 whole entry, looked up): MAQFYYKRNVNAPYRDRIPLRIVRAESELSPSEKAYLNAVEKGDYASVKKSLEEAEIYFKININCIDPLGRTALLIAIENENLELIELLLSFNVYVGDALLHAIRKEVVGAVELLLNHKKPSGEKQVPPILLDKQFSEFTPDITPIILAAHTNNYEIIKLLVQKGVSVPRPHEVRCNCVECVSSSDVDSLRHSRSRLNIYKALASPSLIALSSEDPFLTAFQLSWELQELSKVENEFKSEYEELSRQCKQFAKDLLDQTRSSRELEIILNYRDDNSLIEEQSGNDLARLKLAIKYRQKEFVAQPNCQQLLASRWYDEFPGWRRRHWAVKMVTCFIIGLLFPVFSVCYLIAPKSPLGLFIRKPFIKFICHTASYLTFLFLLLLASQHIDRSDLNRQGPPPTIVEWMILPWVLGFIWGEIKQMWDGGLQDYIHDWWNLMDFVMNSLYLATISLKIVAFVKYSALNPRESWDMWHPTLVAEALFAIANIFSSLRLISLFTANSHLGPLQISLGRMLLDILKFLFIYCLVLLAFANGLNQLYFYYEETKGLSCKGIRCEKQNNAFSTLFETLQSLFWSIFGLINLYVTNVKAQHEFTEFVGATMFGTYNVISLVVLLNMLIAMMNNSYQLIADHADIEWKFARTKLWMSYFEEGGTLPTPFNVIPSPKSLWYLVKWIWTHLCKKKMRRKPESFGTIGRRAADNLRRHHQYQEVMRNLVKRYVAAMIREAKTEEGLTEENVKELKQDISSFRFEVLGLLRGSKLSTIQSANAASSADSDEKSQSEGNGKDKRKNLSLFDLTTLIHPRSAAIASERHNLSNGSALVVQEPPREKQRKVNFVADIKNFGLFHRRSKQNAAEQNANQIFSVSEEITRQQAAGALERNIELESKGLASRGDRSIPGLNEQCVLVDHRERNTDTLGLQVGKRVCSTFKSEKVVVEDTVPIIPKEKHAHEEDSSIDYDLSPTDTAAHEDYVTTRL
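System: stable TRPC4beta/mu-opioid receptor HEK293 cells; Dosing: single-point compound dosing; Measured by: Fluo4 Ca2+ flux fluorescence; Read-out basis: per-well B score of integrated baseline-normalized Fluo4 ratio.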
DNA FID counter: counter-screen for HCV NS3 helicase inhibitors: DNA intercalator displacement; hit rate 0.17% among 290,000; AID 1845; DNA fluorescent intercalator displacement, fluorescence; inhibition, % at 7.9 µM; in the data active = inhibition above about 37%;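 also: 0% = vehicle and 100% = reference compound; higher means more ethidium bromide displaced from hairpin DNA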
TRPC6 inhibitor: inhibitors of mouse TRPC6 channel; B-score at 10 µM; HEK293-TRPC6, membrane potential dye, ACh-evoked depolarization; stronger effect = lower value; hit rate 1.1% among 310,000;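 active = B-score under library mean minus 3 SD, initial fluorescence not abnormally high, positive integrated signal ratio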;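 also: B-score derived from integrated fluorescence ratio over the kinetic read; more negative B-score means stronger inhibition of depolarization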
TRPC4 potent: TRPC4 (mouse) allosteric potentiation; HEK293 TRPC4beta/mu-opioid, DAMGO EC20, Fluo-4 Ca2+ flux; stronger effect = higher value; B-score at 10 µM; hit rate 0.42% among 310,000; AID 2227;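 active = B-score of calcium response area above 5 SD of library B-scores, with initial fluorescence ratio within 5 SD of library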;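 also: B-score of integrated fluorescence ratio over time as area under calcium response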
TRPC4 act: TRPC4 (mouse) channel activation | HEK293 TRPC4beta/mu-opioid, Fluo4 calcium fluorescence; stronger effect = higher value | B-score at 10 µM | hit rate 0.49% among 310,000;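 active = B-score above 5 SD of library B-scores, and initial fluorescence ratio not above library mean plus 5 SD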;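 also: positive B-score marks a calcium rise read as TRPC4 activation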
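Assay system: HEK293 stable line with TRPC4beta plus mu-opioid receptor; schedule: 45 min room-temperature Fluo4 loading, 110 s read; technique: kinetic Fluo4 calcium fluorescence; evaluation: integrated baseline-normalised fluorescence ratio, converted to per-well B score; controls: buffer (low) and maximal DAMGO (high)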
TRPC4 spec 2: mouse TRPC4 off-target activity of TRPC6 inhibitors, second screen; inhibition, % at 10 µM; HEK293 TRPC4/MOR, membrane potential dye fluorescence; channel activated by saturating DAMGO dose; shares compounds with TRPC6 inhibitor; hit rate 42% among 920;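 active = compounds whose fluorescence signal differed from control wells by over 3 SD, either direction, in both duplicate plates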
TRPC4 spec: selectivity of TRPC6 inhibitors: effect on mouse TRPC4; shares compounds with TRPC6 inhibitor; HEK293 TRPC4/mu-opioid, membrane potential fluorescence; activity change, negative = inhibition, % at 10 µM; hit rate 61% among 920;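 active = rise or fall in signal beyond 3 SD of buffer-only wells in both replicate plates, either sign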;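 also: integrated kinetic ratio of fluorescence range over baseline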
HEK293 MPD ctr 2-1: second check of TRPC6 inhibitor effects in parental HEK293 cells; shares compounds with TRPC6 inhibitor; parental HEK293 membrane potential dye fluorescence; maximal acetylcholine challenge after compound addition; signal change vs control, % at 10 µM; hit rate 31% among 920; AID 2779;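 active = membrane potential signal moving either way by over 3 SD of the maximum-effect control, in both duplicate plates, meaning non-specific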
HEK293 MPD ctr-1: checks TRPC6 inhibitor effects in parental HEK293 cells; parental HEK293 membrane potential dye fluorescence; membrane potential signal change, % at 10 µM; hit rate 60% among 920; shares compounds with TRPC6 inhibitor;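 active = membrane potential signal shifting up or down by more than 3 SD of buffer-only wells, on both duplicate plates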
HEK293 MPD ctr-2: counter-screen for TRPC6 modulators: effect in parental HEK293 cells | shares compounds with TRPC6 inhibitor | membrane potential dye fluorescence | membrane potential signal change, % at 10 µM | hit rate 51% among 2,400 | AID 488924;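 active = membrane potential signal moves up or down beyond 5 SD from buffer-only wells, on both duplicate plates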
HEK293 MPD ctr 2-2: second counter-screen for TRPC6 modulators: effect in parental HEK293 cells. shares compounds with TRPC6 inhibitor. membrane potential dye fluorescence; after compound, maximal acetylcholine stimulation. inhibition, % at 10 µM. hit rate 14% among 2,400. AID 488926;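 active = membrane potential signal drops by more than 5 SD from the mean control signal, in both duplicate plates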;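 also: plate controls were acetylcholine ECmax control wells for no effect and buffer only wells for full effect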
TRPC4/MOR mod: mouse TRPC4 off-target activity of TRPC6 modulators. percent change from control (negative = decrease, positive = increase), % at 10 µM. shares compounds with TRPC6 inhibitor. HEK293 TRPC4/mu-opioid, membrane potential fluorescence. AID 488927. hit rate 69% among 2,400;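 active = membrane potential signal moved up or down beyond 5 SD of buffer control wells, in both duplicate plates, actives on both sides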;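 also: plate controls were assay buffer wells for no effect and DAMGO maximal-effect wells for full effect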
TRPC4 ctr inh 2: second selectivity test of TRPC6 modulators against mouse TRPC4; shares compounds with TRPC6 inhibitor; HEK293 TRPC4/mu-opioid, membrane potential dye fluorescence; stimulated with maximal-effect DAMGO; inhibition, % at 10 µM; hit rate 55% among 2,400; AID 488928;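 active = drop in membrane potential signal beyond 5 SD of the control wells in both duplicate plates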;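 also: TRPC4 counter screen for TRPC6 hits run under conditions tuned for TRPC6 not TRPC4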
TRPC6 inh conf: confirmation of mouse TRPC6 inhibitors; inhibition, % at 10 µM; AID 488960; shares compounds with TRPC6 inhibitor; HEK293-TRPC6, membrane potential dye, ACh-evoked depolarization; hit rate 43% among 3,300;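 active = fluorescence ratio falls more than 5 SD below the full-stimulation control mean, in both duplicate runs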;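 also: integrated fluorescence ratio of peak minus minimum over baseline after agonist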
TRPC6 act confirm: confirmation of mouse TRPC6 activators; HEK293-TRPC6 membrane potential dye fluorescence, FDSS; AID 488961; hit rate 11% among 2,800; activation, % at 10 µM; shares compounds with TRPC6 inhibitor;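 active = ratio signal rise beyond 5 SD above unstimulated control wells' mean, seen in both duplicate runs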;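 also: plate controls were buffer EC0 wells for no effect and acetylcholine ECmax response for full effect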
Numbers without * were called inactive; i = inactive; . = not tested or not shown. Only some compounds are listed: those with a hit (about 2.3% of all), similar ones and a draw of the others.

SMILES	TRPC6 act	TRPC4 inh	DNA FID counter	TRPC6 inhibitor	TRPC4 potent	TRPC4 act	HEK293 MPD ctr-2	HEK293 MPD ctr 2-2	TRPC4/MOR mod	TRPC4 ctr inh 2	TRPC6 inh conf	others
CCOC(=O)c1c(C)nsc1NC(=O)C1CCCCC1	i	i	-26.2	i	i	i	.	.	.	.	.
Cc1cc(/C=C2/C(=O)N(C)C(=S)N2C)ccc1N1CCCC1	i	i	3.2	i	i	i	.	.	.	.	.
CCOC(=O)C1(C)/C(=N/Nc2ccc(Cl)cc2)C(=O)C(=O)N1c1ccccc1 (configuration not stated)	i	i	-7.3	i	i	i	.	.	.	.	.
CCN(CC)CCCNC(=O)C1CCC(CNS(=O)(=O)c2c(C)cc(C)cc2C)CC1 (configuration not stated)	i	i	11.6	i	i	i	.	.	.	.	.
CCN(CC)CCNc1cc(C)nc2c1C(=O)C(=O)C=C2N1CCCCC1	i	i	12.5	-7.46*	i	i	-273.5%*	i	-46.5%*	39.0%*	i	TRPC6 act confirm=i
COC(=O)c1[nH]c2cc(C)ccc2c1NC(=O)CN1CCCc2ccccc21	i	i	-4.4	-11*	i	i	.	.	.	.	i	TRPC4 spec 2=i;TRPC4 spec=-10.5%*;HEK293 MPD ctr 2-1=i;HEK293 MPD ctr-1=i;TRPC6 act confirm=i
Cc1ccc(C)c(NS(=O)(=O)c2ccccc2C)c1	i	i	-16.6	i	i	i	.	.	.	.	.
COC(=O)C1(C)NC(c2ccc(OC)cc2)C2C(=O)N(c3ccccc3)C(=O)C21 (configuration not stated)	i	i	-5.3	-7.78*	i	i	.	.	.	.	i	TRPC4 spec 2=i;TRPC4 spec=i;HEK293 MPD ctr 2-1=i;HEK293 MPD ctr-1=i;TRPC6 act confirm=i
CN(C)CCOC1c2ccccc2CCc2ccc3ccccc3c21 (configuration not stated)	i	i	.	i	i	i	.	.	.	.	.
COc1cccc(CNc2nc3ccccc3n2CCN2CCCCC2)c1	i	i	12.7	-6.08*	i	i	i	i	i	55.5%*	35.0%*	TRPC6 act confirm=i
Cc1ccc(O)c(Nc2c3ccccc3nc3ccccc23)c1	i	i	4.9	-5.59*	i	i	-92.0%*	i	-18.5%*	60.0%*	i	TRPC6 act confirm=i
N#C/C(=C/c1ccc(N2CCCCC2)o1)C(=O)Nc1ccc2ccccc2c1	79.7*	i	-8.0	i	i	i	844.0%*	i	233.0%*	i	i	TRPC6 act confirm=274.0%*
COc1cccc(NC(=O)C(NCCc2ccc(S(N)(=O)=O)cc2)c2ccccc2)c1 (configuration not stated)	i	i	2.6	i	i	i	.	.	.	.	.
COc1cccc(NC(=O)Nc2ccc3c(c2)CCC3)c1	i	i	-12.3	i	i	i	.	.	.	.	.
CCCn1c(=O)c2ccccc2n2c(SCCOc3ccc(OC)cc3)nnc12	i	i	-5.6	i	i	i	.	.	.	.	.
Cc1cc(NC(=O)CSc2nnc(C)n2C)no1	i	i	-3.5	i	i	i	.	.	.	.	.
CCC(C)[C@H]1CNCCN1CCc1cc(C(F)(F)F)cc(C(F)(F)F)c1 (some centres not stated)	i	i	.	-7.23*	i	i	.	.	.	.	i	TRPC4 spec 2=54.5%*;TRPC4 spec=i;HEK293 MPD ctr 2-1=i;HEK293 MPD ctr-1=i;TRPC6 act confirm=i
O=c1ccc(-c2ccc(S(=O)(=O)NCC3CCN(Cc4ccccc4F)CC3)s2)n[nH]1	i	i	9.7	i	i	i	.	.	.	.	.
Cc1ccc(C(C(=O)NC2CCCCC2)N(C(=O)Cc2c[nH]c3ccccc23)c2ccccc2C)o1 (configuration not stated)	i	i	-7.2	i	i	i	.	.	.	.	.
O=C(Nc1ccc(Cl)cc1Cl)c1ccc2c(=O)n3c(nc2c1)CCC3	i	i	.	-5.1*	i	59*	276.5%*	114.5%*	34.0%*	i	i
C[C@H](C(=O)O)c1n[nH]c(=O)c2ccccc12	i	i	1.5	i	i	i	.	.	.	.	.
CCOC(=O)c1[nH]c2cc3c(cc2c1CCCN1C(=O)c2ccccc2C1=O)OCCO3	i	i	0.1	i	i	i	.	.	.	.	.
Cc1cccc(N2CCN(C(=O)c3c(-c4ccccc4Cl)noc3C)CC2)c1C	i	i	-43.3	i	i	i	.	.	.	.	.
COC(=O)c1cc(C(=O)c2cc(F)ccc2O)cn2c(=O)c3c(C)c(C)sc3nc12	i	i	-2.6	-5.43*	i	i	i	i	i	43.5%*	i	TRPC6 act confirm=i
C=C(C)Cn1c(C2CC(=O)N(Cc3ccccc3)C2)nc2ccccc21 (configuration not stated)	i	i	.	i	i	i	.	.	.	.	.
COc1ccc(-c2cc3nc(C)cc(N)n3n2)cc1	i	i	-0.5	-5.03*	i	i	-143.0%*	i	-21.5%*	i	i	TRPC6 act confirm=i
CCOC(=O)N1CCN(C(=O)Cn2nc(-c3ccc(Cl)cc3)ccc2=O)CC1	i	i	-22.0	-6.8*	i	i	.	.	.	.	56.8%*	TRPC4 spec 2=i;TRPC4 spec=0.5%*;HEK293 MPD ctr 2-1=i;HEK293 MPD ctr-1=2.3%*
COc1ccc(NC(=O)CSc2nnc(C3CCCCC3)n2N)c(OC)c1	i	i	-13.4	-6.72*	i	i	i	i	i	i	i	TRPC6 act confirm=i
